Test results reported in ChEMBL document CHEMBL1129439, “Synthesis and in vitro characterization of N-[5-(4,5-dihydro-1H-imidazol-2-yl)-2-hydroxy-5,6,7,8- tetrahydronaphthalen-1-yl]methanesulfonamide and its enantiomers: a novel selective alpha 1A receptor agonist” (J Med Chem, 1996).
pEC50, pKi: −log10 of the molar value.

Tests used:
[1] = target: T1, Alpha-1A adrenergic receptor (Bos taurus, UniProt P18130); assay: Binding affinity towards bovine clonal Alpha-1A adrenergic receptor
T1 sequence (P18130 whole entry): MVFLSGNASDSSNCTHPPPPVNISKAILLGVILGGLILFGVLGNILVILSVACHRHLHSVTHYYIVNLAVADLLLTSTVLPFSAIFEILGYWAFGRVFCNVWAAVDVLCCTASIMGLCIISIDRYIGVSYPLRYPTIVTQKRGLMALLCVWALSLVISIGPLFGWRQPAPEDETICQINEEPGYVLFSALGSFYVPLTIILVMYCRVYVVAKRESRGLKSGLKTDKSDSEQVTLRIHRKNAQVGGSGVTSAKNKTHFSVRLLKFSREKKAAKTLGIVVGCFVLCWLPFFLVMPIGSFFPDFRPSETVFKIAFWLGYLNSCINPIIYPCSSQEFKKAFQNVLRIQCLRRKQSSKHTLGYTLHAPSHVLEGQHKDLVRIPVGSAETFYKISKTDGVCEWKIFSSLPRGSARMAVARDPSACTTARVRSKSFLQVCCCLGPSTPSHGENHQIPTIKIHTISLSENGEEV
Method in brief: (§1)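 Radioligand binding to cloned receptors: bovine α1a for line 1 and rat α1d for line 2.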

[2] = target: T2, Alpha-1A adrenergic receptor (Homo sapiens) (UniProt P35348); assay: Percent response towards alpha 1A adrenergic receptor in canine prostate using phenylephrine as control agonist; type: functional, tissue-based; conditions: Canis lupus familiaris; Prostate gland; target entry is the homologue from another species
T2 sequence (whole entry): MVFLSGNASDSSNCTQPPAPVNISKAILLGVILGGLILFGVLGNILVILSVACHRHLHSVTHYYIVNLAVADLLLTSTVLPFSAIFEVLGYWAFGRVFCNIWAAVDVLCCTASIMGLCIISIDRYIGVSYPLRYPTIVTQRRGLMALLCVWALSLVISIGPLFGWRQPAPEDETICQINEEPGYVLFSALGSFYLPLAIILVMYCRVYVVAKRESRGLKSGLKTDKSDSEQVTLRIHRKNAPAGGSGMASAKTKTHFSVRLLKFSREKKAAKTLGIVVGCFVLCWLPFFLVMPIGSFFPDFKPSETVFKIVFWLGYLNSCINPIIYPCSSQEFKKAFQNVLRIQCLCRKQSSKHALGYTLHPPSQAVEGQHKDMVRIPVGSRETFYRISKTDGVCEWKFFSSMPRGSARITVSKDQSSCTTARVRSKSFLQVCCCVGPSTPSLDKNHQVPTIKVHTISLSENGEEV

[3] = target: T3, Alpha-1A adrenergic receptor (Rattus norvegicus) (UniProt P43140); assay: Percent response towards alpha 1A adrenergic receptor in rat vas deferens using phenylephrine as control agonist; type: functional, tissue-based
T3 sequence (whole entry): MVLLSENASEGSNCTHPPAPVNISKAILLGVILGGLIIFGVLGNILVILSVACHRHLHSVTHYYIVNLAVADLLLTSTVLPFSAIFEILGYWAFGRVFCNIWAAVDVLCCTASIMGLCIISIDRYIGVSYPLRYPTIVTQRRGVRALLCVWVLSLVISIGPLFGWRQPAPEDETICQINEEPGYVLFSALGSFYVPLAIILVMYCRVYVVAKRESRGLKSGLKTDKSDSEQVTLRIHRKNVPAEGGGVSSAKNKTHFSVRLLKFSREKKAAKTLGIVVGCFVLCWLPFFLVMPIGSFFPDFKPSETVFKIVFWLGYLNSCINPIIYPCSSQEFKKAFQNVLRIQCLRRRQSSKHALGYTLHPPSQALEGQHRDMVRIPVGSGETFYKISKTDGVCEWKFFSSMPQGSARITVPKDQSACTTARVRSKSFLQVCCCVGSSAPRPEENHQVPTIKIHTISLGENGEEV

[4] = target: T4, Alpha-1D adrenergic receptor (Rattus norvegicus) (UniProt P23944); assay: Percent response towards alpha 1D adrenergic receptor in rat aorta using phenylephrine as control agonist; type: functional, tissue-based
T4 sequence (whole entry): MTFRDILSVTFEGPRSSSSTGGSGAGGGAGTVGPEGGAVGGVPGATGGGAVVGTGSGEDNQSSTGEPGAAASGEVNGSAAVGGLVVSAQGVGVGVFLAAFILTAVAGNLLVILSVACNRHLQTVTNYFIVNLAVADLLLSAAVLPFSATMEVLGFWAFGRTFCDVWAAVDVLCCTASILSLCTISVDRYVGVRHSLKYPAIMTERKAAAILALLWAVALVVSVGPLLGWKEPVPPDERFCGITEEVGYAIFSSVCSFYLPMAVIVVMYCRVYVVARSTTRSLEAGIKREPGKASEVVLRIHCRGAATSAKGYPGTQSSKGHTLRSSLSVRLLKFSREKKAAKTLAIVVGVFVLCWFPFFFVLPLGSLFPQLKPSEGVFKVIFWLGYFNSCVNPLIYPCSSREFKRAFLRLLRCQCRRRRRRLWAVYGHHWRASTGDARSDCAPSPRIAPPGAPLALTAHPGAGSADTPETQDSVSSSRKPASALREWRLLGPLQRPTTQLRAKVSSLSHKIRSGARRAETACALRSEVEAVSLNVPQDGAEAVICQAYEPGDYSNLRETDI

[5] = target: T5, Alpha-1D adrenergic receptor (Rattus norvegicus, UniProt P23944); assay: In vitro agonist potency towards Alpha-1D adrenergic receptor in rat aorta; type: functional, tissue-based
T5 sequence (P23944 whole entry): T4 sequence (whole entry)

[6] = target: T5, Alpha-1D adrenergic receptor; assay: Binding affinity towards rat clonal Alpha-1D adrenergic receptor; method in brief: as §1
[7] = target: T6, Alpha-1B adrenergic receptor (Mesocricetus auratus, UniProt P18841); assay: Binding affinity towards hamster clonal Alpha-1B adrenergic receptor; type: single protein
T6 sequence (P18841 whole entry): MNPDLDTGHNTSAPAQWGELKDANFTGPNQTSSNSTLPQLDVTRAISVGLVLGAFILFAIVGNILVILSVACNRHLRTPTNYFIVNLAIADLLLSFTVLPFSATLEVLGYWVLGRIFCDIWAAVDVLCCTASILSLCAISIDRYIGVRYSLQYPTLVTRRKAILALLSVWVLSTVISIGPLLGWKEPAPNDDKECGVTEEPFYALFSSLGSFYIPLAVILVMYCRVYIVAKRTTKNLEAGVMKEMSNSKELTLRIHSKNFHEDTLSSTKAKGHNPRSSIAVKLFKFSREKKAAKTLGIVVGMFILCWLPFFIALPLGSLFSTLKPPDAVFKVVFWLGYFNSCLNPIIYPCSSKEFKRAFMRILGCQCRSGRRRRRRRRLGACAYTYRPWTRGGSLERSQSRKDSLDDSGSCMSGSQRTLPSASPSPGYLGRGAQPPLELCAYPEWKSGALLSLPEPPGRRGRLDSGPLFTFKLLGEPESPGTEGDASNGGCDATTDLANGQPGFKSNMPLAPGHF

[8] = target: T7, Alpha-1B adrenergic receptor (Rattus norvegicus, UniProt P15823); assay: In vitro agonist potency towards Alpha-1B adrenergic receptor in rat spleen; type: functional, tissue-based
T7 sequence (P15823 whole entry): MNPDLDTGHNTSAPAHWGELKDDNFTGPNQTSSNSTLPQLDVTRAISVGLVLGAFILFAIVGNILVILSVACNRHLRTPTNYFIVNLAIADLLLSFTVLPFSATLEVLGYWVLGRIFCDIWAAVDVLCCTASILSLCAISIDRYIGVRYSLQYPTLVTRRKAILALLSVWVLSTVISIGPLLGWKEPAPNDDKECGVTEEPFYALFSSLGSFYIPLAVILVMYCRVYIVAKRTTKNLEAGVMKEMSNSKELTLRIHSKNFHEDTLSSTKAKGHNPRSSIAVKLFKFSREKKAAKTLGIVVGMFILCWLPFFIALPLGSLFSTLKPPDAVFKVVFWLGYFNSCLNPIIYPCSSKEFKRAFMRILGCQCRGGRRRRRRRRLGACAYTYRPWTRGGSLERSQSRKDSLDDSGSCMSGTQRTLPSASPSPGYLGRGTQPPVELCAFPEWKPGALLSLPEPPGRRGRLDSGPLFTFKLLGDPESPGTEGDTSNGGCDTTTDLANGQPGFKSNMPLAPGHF

Row | pKi [1] | Emax [2] | Emax [3] | Emax [4] | Structure (SMILES) | pEC50 [5] | pKi [6] | pKi [7] | pEC50 [8]
1 | 7.52 | 91% | 108% | 100% | CS(=O)(=O)Nc1c(O)ccc2c1CCCC2C1=NCCN1 (stereo not given) | 5.59 | 5.87 | 5.68 | –
2 | 6.03 | 100% | 100% | 100% | CNC[C@H](O)c1cccc(O)c1 [PHENYLEPHRINE] | – | – | – | –
3 | 7.88 | 71% | 80% | 83% | Cc1cc(C(C)(C)C)c(O)c(C)c1CC1=NCCN1 [OXYMETAZOLINE] | – | – | – | –

More lines, now with the values behind:

Row | Structure (SMILES) | pKi [1] | Emax [2] | Emax [3] | Emax [4] | pEC50 [5] | pKi [6] | pKi [7] | pEC50 [8]
4 | CS(=O)(=O)Nc1c(O)ccc2c1CCC[C@@H]2C1=NCCN1 | 5.84 | 24% | 45% | – | < 4.00 | 5.53 | 4.76 | < 4.00
5 | CS(=O)(=O)Nc1c(O)ccc2c1CCC[C@H]2C1=NCCN1 | 7.76 | 63% | 78% | 103% | 5.99 | 5.99 | 5.55 | 6.73
6 | NCC(O)c1ccc(O)c(O)c1 (single isomer, unassigned) [NOREPINEPHRINE] | 6.35 | 117% | 105% | 113% | – | – | 6.58 | –
